Data as given in ChEMBL document CHEMBL1155723, “Cytotoxic pheophorbide-related compounds from Clerodendrum calamitosum and C. cyrtophyllum” (2001).
≈ marks a conversion by molar mass, not a printed value. Calls of active or inactive are those of the source. The calls are words filed in the database; no cut-off is given here.

What was measured:
[1] = test system: KB; assay: Cytotoxicity against human KB cells after 72 hrs by SRB assay; format: functional; conditions: read-out: ED50 (the source's name)
In short: (§1)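 Stock cultures kept in RPMI-1640 with 25 mM HEPES, 0.2% (w/v) NaHCO3, 10% (v/v) FBS and 100 µg/mL kanamycin at 37 °C, 5% CO2. Trypsinized cells seeded at 2500-10 000 per well and exposed 72 h at 37 °C to graded concentrations from DMSO stocks (final DMSO ≤2% v/v). Cells fixed with cold 50% TCA, stained with 0.4% SRB, A562 read. ED50 interpolated from dose-response, triplicate.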

[2] = test system: A549; assay: Cytotoxicity against human A549 cells after 72 hrs by SRB assay; format: functional; conditions: A549, 72 h, read-out: ED50 (the source's name); in short: as §1
[3] = test system: HCT-8; assay: Cytotoxicity against human HCT8 cells after 72 hrs by SRB assay; format: functional; conditions: HCT-8, 72 h, read-out: ED50 (the source's name); in short: as §1
[4] = Cytotoxicity against human CAKI cells after 72 hrs by SRB assay; format: functional; conditions: read-out: ED50 (the source's name); in short: as §1
[5] = test system: 1A9; assay: Cytotoxicity against human 1A9 cells after 72 hrs by SRB assay; format: functional; conditions: 1A9, 72 h, read-out: ED50 (the source's name); in short: as §1
[6] = test system: MCF7; assay: Cytotoxicity against human MCF7 cells after 72 hrs by SRB assay; format: functional; conditions: MCF7, 72 h, read-out: ED50 (the source's name); in short: as §1
[7] = test system: SK-MEL; assay: Cytotoxicity against human SK-MEL cells after 72 hrs by SRB assay; format: functional; conditions: read-out: ED50 (the source's name); in short: as §1
[8] = test system: HTC; assay: Cytostatic activity against rat HTC cells at 33 ug/ml under direct photoirradiation; format: functional, cell-based
[9] = test system: HTC; assay: Cytostatic activity against rat HTC cells at 66 ug/ml under direct photoirradiation; format: functional, cell-based
[10] = test system: HTC; assay: Cytostatic activity against rat HTC cells at 33 ug/ml; format: functional, cell-based
[11] = test system: HTC; assay: Cytostatic activity against rat HTC cells at 66 ug/ml; format: functional, cell-based
[12] = test system: KB; assay: Selectivity for human KB-7d cells to human KB cells; format: functional
[13] = test system: KB; assay: Selectivity for human KB-VCR cells to human KB cells; format: functional
[14] = test system: KB; assay: Selectivity for human KB-CPT cells to human KB cells; format: functional

Compound | EC50 [1] [µg/mL] | EC50 [2] [µg/mL] | EC50 [3] [µg/mL] | EC50 [4] [µg/mL] | EC50 [5] [µg/mL] | EC50 [6] [µg/mL] | EC50 [7] [µg/mL] | Activity [8] | Activity [9] | Activity [10] | Activity [11] | fold change (FC) [12] | fold change (FC) [13] | fold change (FC) [14]
C=Cc1c(C)c2cc3nc(c(C(=O)C(=O)OC)c4[nH]c(cc5nc(cc1[nH]2)C(C)=C5CC)c(C)c4C(=O)OC)[C@@H](CCC(=O)OC)[C@@H]3C | 0.2 (≈ 0.306 µM) | 0.49 (≈ 0.751 µM) | 0.79 (≈ 1.21 µM) | 0.55 (≈ 0.843 µM) | 0.2 (≈ 0.306 µM) | 0.73 (≈ 1.12 µM) | 1.1 (≈ 1.69 µM) | Active | Active | inactive | inactive |  |  | 
C=Cc1c(C)c2cc3nc(c4c5[nH]c(cc6nc(cc1[nH]2)C(C)=C6CC)c(C)c5C(=O)[C@]4(O)C(=O)OC)[C@@H](CCC(=O)OC/C=C(\C)CCCC(C)CCCC(C)CCCC(C)C)[C@@H]3C (stereo not given in full) | 12 (≈ 13.5 µM) | 15 (≈ 16.9 µM) | 14 (≈ 15.8 µM) | 19 (≈ 21.4 µM) | 22 (≈ 24.8 µM) | 8.8 (≈ 9.92 µM) | 14 (≈ 15.8 µM) |  |  |  |  |  |  | 
C=Cc1c(C)c2cc3nc(c4c5[nH]c(cc6nc(cc1[nH]2)C(C)=C6CC)c(C)c5C(=O)[C@@H]4C(=O)OC)[C@@H](CCC(=O)OC)[C@@H]3C [METHYL PHEOPHORBIDE A] | 0.23 (≈ 0.379 µM) | 0.83 (≈ 1.37 µM) | 1 (≈ 1.65 µM) | 0.62 (≈ 1.02 µM) | 0.26 (≈ 0.429 µM) | 0.95 (≈ 1.57 µM) | 1.2 (≈ 1.98 µM) | Active | Active | inactive | inactive |  |  | 
C=Cc1c(C)c2cc3nc(c(C(=O)C(=O)OC)c4[nH]c(cc5nc(cc1[nH]2)C(C)=C5CC)c(C)c4C(=O)OC)[C@@H](CCC(=O)O)[C@@H]3C [PURPURIN 7 DIMETHYL ESTER] | 0.7 (≈ 1.1 µM) | 1.8 (≈ 2.82 µM) | 1.6 (≈ 2.51 µM) | 1.3 (≈ 2.04 µM) | 0.64 (≈ 1 µM) | 1.6 (≈ 2.51 µM) | 1.1 (≈ 1.72 µM) | Active | Active | inactive | inactive | 0.7 | 0.5 | 1
C=Cc1c(C)c2cc3nc(c4c5[nH]c(cc6nc(cc1[nH]2)C(C)=C6CC)c(C)c5C(=O)[C@]4(O)C(=O)OC)[C@@H](CCC(=O)O)[C@@H]3C | 1.3 (≈ 2.14 µM) | > 4 | > 4 | 3 (≈ 4.93 µM) | 1.2 (≈ 1.97 µM) | > 4 | 4 (≈ 6.57 µM) | Active | Active | inactive | inactive |  |  | 
C=Cc1c(C)c2cc3nc(c4c5[nH]c(cc6nc(cc1[nH]2)C(C)=C6CC)c(C)c5C(=O)[C@@H]4C(=O)OC)[C@@H](CCC(=O)O)[C@@H]3C [PHEOPHORBIDE A] | 0.46 (≈ 0.776 µM) | 1.5 (≈ 2.53 µM) | 1.5 (≈ 2.53 µM) | 0.88 (≈ 1.48 µM) | 0.48 (≈ 0.81 µM) | 1.6 (≈ 2.7 µM) | 0.91 (≈ 1.54 µM) | Active | Active | inactive | inactive | 1 | 0.6 | 1.1
CC(=O)O[C@H]1C(=O)[C@@]2(C)[C@H]([C@H](OC(=O)c3ccccc3)[C@]3(O)C[C@H](OC(=O)[C@H](O)[C@@H](NC(=O)c4ccccc4)c4ccccc4)C(C)=C1C3(C)C)[C@]1(OC(C)=O)CO[C@@H]1C[C@@H]2O [PACLITAXEL] |  |  |  |  |  |  |  |  |  |  |  | 1 | 15 | 1
C=Cc1c(C)c2cc3nc(c4c5[nH]c(cc6nc(cc1[nH]2)C(C)=C6CC)c(C)c5C(=O)[C@]4(O)C(=O)OC)[C@@H](CCC(=O)OC/C=C(\C)CCCC(C)CCCC(C)CC(O)CC(C)C)[C@@H]3C (mixture of isomers) |  |  |  |  |  |  |  | Active |  |  |  |  |  | 
COc1cc([C@@H]2c3cc4c(cc3[C@@H](O[C@@H]3O[C@@H]5CO[C@@H](C)O[C@H]5[C@H](O)[C@H]3O)[C@H]3COC(=O)[C@H]23)OCO4)cc(OC)c1O [ETOPOSIDE] |  |  |  |  |  |  |  |  |  |  |  | 119 | 153 | 1
C=Cc1c(C)c2cc3nc(c4c5[nH]c(cc6nc(cc1[nH]2)C(C=O)=C6CC)c(C)c5C(=O)[C@@H]4C(=O)OC)[C@@H](CCC(=O)OC/C=C(\C)CCCC(C)CCCC(C)CCCC(C)C)[C@@H]3C (stereo not given in full) |  |  |  |  |  |  |  | Active |  |  |  |  |  | 
C=Cc1c(C)c2cc3nc(c4c5[nH]c(cc6nc(cc1[nH]2)C(C)=C6CC)c(C)c5C(=O)[C@]4(O)C(=O)OC)[C@@H](CCC(=O)OC)[C@@H]3C | 0.3 (≈ 0.482 µM) | 0.47 (≈ 0.755 µM) | 0.4 (≈ 0.642 µM) | 1.9 (≈ 3.05 µM) | 0.27 (≈ 0.434 µM) | 0.45 (≈ 0.723 µM) | 0.84 (≈ 1.35 µM) | Active | Active | inactive | inactive | 0.8 | >57 | 1.1
